Laboratory results as given in ChEMBL document CHEMBL4145448, “Broad activity of diphenyleneiodonium analogues against Mycobacterium tuberculosis, malaria parasites and bacterial pathogens” (Eur J Med Chem, 2018).
pIC50: −log10 of the molar value.

Assays:
[1] = Selectivity index, ratio of CC50 for human HepG2 cells in presence of 1% FBS to MIC for Acinetobacter baumannii ATCC 17978 col10; format: toxicity; settings: read-out: Selectivity Index
[2] = Selectivity index, ratio of CC50 for human HepG2 cells in presence of 1% FBS to MIC for Klebsiella pneumoniae isolate M320445; format: toxicity; settings: read-out: Selectivity Index
Escherichia coli = experiment: Antibacterial activity against Escherichia coli N4149 after 18 hrs by broth microdilution method; format: functional; settings: N4149, 18 h
How it was run: (§1)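 Broth microdilution per CLSI in cation-adjusted Mueller-Hinton broth. 100 µL inoculum (~10^6 cfu/mL in CaMHB) mixed with 100 µL CaMHB containing compound, 0 to 128 µM. Incubated 18 h at 37 °C. MIC taken as the lowest concentration with no visible growth. Polymyxin B served as positive control. Isolates were stored at -80 °C in tryptone soy broth with 20% glycerol.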

Staphylococcus aureus [3] = experiment: Antibacterial activity against methicillin-resistant Staphylococcus aureus ATCC 43300 after 18 hrs by broth microdilution method; format: functional; settings: ATCC 43300, 18 h; how it was run: as §1
Pseudomonas aeruginosa [4] = experiment: Antibacterial activity against Pseudomonas aeruginosa isolate 18878B klon 1 after 18 hrs by broth microdilution method; format: functional; settings: isolate 18878B klon 1, 18 h; how it was run: as §1
Plasmodium knowlesi [5] = experiment: microbe, parasite or virus in culture; settings: YH1, 90 h
[6] = Selectivity index, ratio of CC50 for human HepG2 cells in presence of 1% FBS to MIC for Escherichia coli N11281; format: toxicity; settings: read-out: Selectivity Index
Staphylococcus aureus [7] = experiment: Antibacterial activity against vancomycin-resistant Staphylococcus aureus ATCC 700699 after 18 hrs by broth microdilution method; format: functional; settings: ATCC 700699, 18 h; how it was run: as §1
[8] = Selectivity index, ratio of CC50 for human HepG2 cells in presence of 1% FBS to MIC for Pseudomonas aeruginosa QLD PSA 1; format: toxicity; settings: read-out: Selectivity Index
How it was run: (§2)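 Selectivity index is CC50 (1% FBS) divided by MIC. […] They then got compound at 300 to 0.14 µM (3-fold steps) for 24 h at 37 °C, 5% CO2. Resazurin (10 µM, 2 h) was read at ex/em 560/590 in duplicate wells. For MIC, CLSI broth microdilution was run in CaMHB with ~10^6 cfu/mL inoculum and 0–128 µM compound.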

[9] = Selectivity index, ratio of CC50 for human HepG2 cells in presence of 1% FBS to MIC for Pseudomonas aeruginosa ATCC 27853; format: toxicity; settings: read-out: Selectivity Index; how it was run: as §2
[10] = Selectivity index, ratio of CC50 for human HepG2 cells in presence of 1% FBS to MIC for Acinetobacter baumannii ATCC 17978; format: toxicity; settings: read-out: Selectivity Index
[11] = Selectivity index, ratio of CC50 for human HepG2 cells in presence of 1% FBS to MIC for Klebsiella pneumoniae isolate 224-11-C; format: toxicity; settings: read-out: Selectivity Index
Klebsiella pneumoniae [12] = experiment: Antibacterial activity against Klebsiella pneumoniae isolate 224-11-C after 18 hrs by broth microdilution method; format: functional; how it was run: as §1
Staphylococcus aureus [13] = experiment: Antibacterial activity against vancomycin-intermediate Staphylococcus aureus ATCC 700698 after 18 hrs by broth microdilution method; format: functional; settings: ATCC 700698, 18 h; how it was run: as §1
[14] = Selectivity index, ratio of CC50 for human HepG2 cells in presence of 1% FBS to MIC for vancomycin-intermediate Staphylococcus aureus ATCC 700698; format: toxicity; settings: read-out: Selectivity Index; how it was run: as §2
[15] = Selectivity index, ratio of CC50 for human HepG2 cells in presence of 1% FBS to MIC for Pseudomonas aeruginosa isolate 19147nm; format: toxicity; settings: read-out: Selectivity Index; how it was run: as §2
Acinetobacter baumannii = experiment: Antibacterial activity against Acinetobacter baumannii isolate 246-01-C after 18 hrs by broth microdilution method; format: functional; how it was run: as §1
Pseudomonas aeruginosa [16] = experiment: Antibacterial activity against Pseudomonas aeruginosa QLD PSA 1 after 18 hrs by broth microdilution method; format: functional; settings: QLD PSA 1, 18 h; how it was run: as §1
[17] = Selectivity index, ratio of CC50 for human HepG2 cells in presence of 1% FBS to MIC for Acinetobacter baumannii isolate 246-01-C; format: toxicity; settings: read-out: Selectivity Index
Enterococcus faecium = experiment: Antibacterial activity against vancomycin-resistant Enterococcus faecium ATCC 700221 after 18 hrs by broth microdilution method; format: functional; settings: ATCC 700221, 18 h; how it was run: as §1
Klebsiella pneumoniae [18] = experiment: Antibacterial activity against Klebsiella pneumoniae ATCC 13883 after 18 hrs by broth microdilution method; format: functional; settings: ATCC 13883, 18 h; how it was run: as §1
[19] = Selectivity index, ratio of CC50 for human HepG2 cells in presence of 1% FBS to MIC for Escherichia coli N4149; format: toxicity; settings: read-out: Selectivity Index
[20] = Selectivity index, ratio of CC50 for human HepG2 cells in presence of 1% FBS to MIC for vancomycin-resistant Enterococcus faecium ATCC 700221; format: toxicity; settings: read-out: Selectivity Index; how it was run: as §2
Plasmodium falciparum [21] = experiment: microbe, parasite or virus in culture; settings: CS2, 90 h
[22] = Selectivity index, ratio of CC50 for human HepG2 cells in presence of 1% FBS to MIC for Escherichia coli N2381; format: toxicity; settings: read-out: Selectivity Index
[23] = Selectivity index, ratio of CC50 for human HepG2 cells in presence of 1% FBS to IC50 for Plasmodium knowlesi YH1; format: toxicity; settings: read-out: Ratio IC50
Plasmodium knowlesi [24] = experiment: Growth inhibition of Plasmodium knowlesi YH1 after 50 hrs by ethidium bromide staining based flow cytometry; format: functional, organism-based; settings: YH1, 50 h
How it was run: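 P. knowlesi YH1 cultured in human O+ erythrocytes in RPMI-HEPES with 0.5% Albumax II under 1% O2/4% CO2. Ring-synchronised parasites set up at 1% parasitaemia and 1% haematocrit with compound. Cultured 50 h to late trophozoites of the next cycle. Stained 1 h with 10 µg/mL ethidium bromide and parasitaemia counted by flow cytometry.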

[25] = Selectivity index, ratio of CC50 for human HepG2 cells in presence of 1% FBS to IC50 for drug-resistant GFP-fused Plasmodium falciparum D10; format: toxicity; settings: read-out: Ratio IC50
Plasmodium falciparum [26] = experiment: Growth inhibition of […] GFP-fused Plasmodium falciparum D10 after 90 hrs by ethidium bromide staining based flow cytometry; format: functional, organism-based; settings: D10, 90 h
How it was run: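 Parasites cultured in human O+ erythrocytes in RPMI-HEPES pH 7.4 with hypoxanthine, NaHCO3, gentamicin and 0.5% Albumax II under 1% O2/4% CO2 at 37 °C. Synchronised to rings with heparin plus sorbitol. Set up at 1% parasitaemia and 1% haematocrit with 10x compound added. Cultured 90 h to next-cycle trophozoites. Stained with 10 µg/mL ethidium bromide for 1 h, washed, parasitaemia counted by flow cytometry with GFP gating.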

[27] = Stability in cation-adjusted Mueller-Hinton broth at 37 degC after 1 day by LC-MS analysis; format: physicochemical; settings: 24 h
How it was run: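 Compound was incubated under bacterial assay conditions: CaMHB, 37 °C, polypropylene microtitre wells. The species present were analysed by LCMS the next day.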

SMILES	selectivity ratio [1]	selectivity ratio [2]	MIC (Escherichia coli)	MIC (Staphylococcus aureus [3])	MIC (Pseudomonas aeruginosa [4])	selectivity ratio [6]	MIC (Staphylococcus aureus [7])	selectivity ratio [8]	selectivity ratio [9]	selectivity ratio [10]	selectivity ratio [11]	MIC (Klebsiella pneumoniae [12])	MIC (Staphylococcus aureus [13])	selectivity ratio [14]	selectivity ratio [15]	MIC (Acinetobacter baumannii)	MIC (Pseudomonas aeruginosa [16])	selectivity ratio [17]	MIC (Enterococcus faecium)	MIC (Klebsiella pneumoniae [18])	further results
c1ccc2c(c1)[I+]c1ccccc1-2	50	0.78	37 µM	4.7 µM	4.7 µM	0.78	19 µM	3.1	0.39	13	0.78	75 µM	19 µM	1.6	13	4.7 µM	9.3 µM	6.3	4.7 µM	37 µM	pIC50 (Plasmodium knowlesi [5]): 6.13; selectivity ratio [19]: 0.78; selectivity ratio [20]: 6.3; pIC50 (Plasmodium falciparum [21]): 7.40; selectivity ratio [22]: 0.78
N#Cc1ccc2c(c1)-c1ccccc1[I+]2	10	0.32	> 71 µM	1.1 µM	8.8 µM	0.32	8.8 µM	0.13	0.32	5.1	> 0.32	> 71 µM	8.8 µM	2.5	5.1	18 µM	18 µM	0.13	1.1 µM	35 µM	selectivity ratio [23]: 232; pIC50 (Plasmodium knowlesi [24]): 6.96; selectivity ratio [25]: 256; pIC50 (Plasmodium falciparum [26]): 7.05; selectivity ratio [19]: > 0.32; selectivity ratio [20]: 20; selectivity ratio [22]: 0.32
Cc1ccc2c(c1)[I+]c1ccccc1-2.O=S(=O)([O-])C(F)(F)F	3.2	0.11	72 µM	4.5 µM	4.5 µM	0.11	9.05 µM	> 0.05	0.05	0.81	0.05	72 µM	9.1 µM	0.41	0.81	18 µM	> 72 µM	0.21	4.5 µM	72 µM	Stability [27]: Stable; selectivity ratio [19]: 0.05; selectivity ratio [20]: 0.81; selectivity ratio [22]: 0.05
